According to ChEMBL document CHEMBL5143750, “Bisubstrate Inhibitors of Severe Acute Respiratory Syndrome Coronavirus-2 Nsp14 Methyltransferase” (ACS Med Chem Lett, 2022):

Experiments:
A549 [1] = experiment: Cytotoxicity against human A549 cells overexpressing ACE2 and TMPRSS2 incubated for 48 hrs by MTS assay; format: functional
Method in brief: (§1)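 A549 AT host cells were used for viability read-out. More than 95% viability at 50 μM was classed as nontoxic. CC50 values came from at least duplicate determinations and were averaged.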

A549 [2] = experiment: Cytotoxicity against human A549 cells overexpressing ACE2 and TMPRSS2 assessed as cell viability at 50 uM incubated for 48 hrs by MTS assay; format: functional; details: read-out: Activity; method in brief: as §1
[3] = Metabolic stability in CD-1 mouse plasma at 1 micromol/L measured upto 24 hrs by LC-MS/MS analysis; format: ADME, cell-free; details: dose 1 µmol/L
[4] = target: Replicase polyprotein 1ab (Severe acute respiratory syndrome coronavirus 2) (UniProt P0DTD1); experiment: Stabilization of SARS-CoV-2 NSP14 expressed in Escherichia coli BL21(DE3) assessed as change in melting temperature at 200 uM incubated for 4 mins by SYPRO orange dye based thermal shift assay
[5] = Metabolic stability in human liver S9 fraction assessed as half life at 1 micromol/L in presence of NADPH measured upto 24 hrs by LC-MS/MS analysis; format: ADME, subcellular; details: s9, 24 h, 1 µM, dose 1 µmol/L
[6] = Metabolic stability in CD-1 mouse liver S9 fraction assessed as half life at 1 micromol/L in presence of NADPH measured upto 24 hrs by LC-MS/MS analysis; format: ADME, subcellular; details: s9, 24 h, 1 µM, dose 1 µmol/L
[7] = Metabolic stability in human plasma at 1 micromol/L measured upto 24 hrs by LC-MS/MS analysis; format: ADME, cell-free; details: dose 1 µmol/L
Method in brief: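 Compound was incubated in human plasma, and percentage remaining was followed over the incubation. Data are mean ± SD.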

[8] = Metabolic stability in human liver S9 fraction assessed as half life at 1 micromol/L in presence of UDPGA measured upto 24 hrs by LC-MS/MS analysis; format: ADME, subcellular; details: s9, 24 h, 1 µM, dose 1 µmol/L
[9] = Metabolic stability in CD-1 mouse liver S9 fraction assessed as half life at 1 micromol/L in presence of UDPGA measured upto 24 hrs by LC-MS/MS analysis; format: ADME, subcellular; details: s9, 24 h, 1 µM, dose 1 µmol/L

Work on `CC(=O)Nc1ncnc2c1ncn2[C@@H]1O[C@H](CNS(=O)(=O)c2ccc3ccccc3c2)[C@@H](OC(C)=O)[C@H]1OC(C)=O` yielded a CC50 (A549 [1]) of over 100 µM.
Work on `Nc1ncnc2c1ncn2[C@@H]1O[C@H](CNS(=O)(=O)c2ccc3cccnc3c2)[C@@H](O)[C@H]1O` yielded a viability at 50 µM (A549 [2]) of over 95%.
With `Nc1ncnc2c1ncn2[C@@H]1O[C@H](C[C@@H](N)CC[C@H](N)C(=O)O)[C@@H](O)[C@H]1O` [SINEFUNGIN] the viability at 50 µM (A549 [2]) was over 95%.
For `CCC(CC)COC(=O)[C@H](C)N[P@](=O)(OC[C@H]1O[C@@](C#N)(c2ccc3c(N)ncnn23)[C@H](O)[C@@H]1O)Oc1ccccc1`, the CC50 (A549 [1]) was 43 µM.
For `Nc1ncnc2c1ncn2[C@@H]1O[C@H](CNS(=O)(=O)c2ccc3nc(Cl)ccc3c2)[C@@H](O)[C@H]1O`, the viability at 50 µM (A549 [2]) was over 95%.
In the case of `Nc1ncnn2c([C@@H]3O[C@H](CNS(=O)(=O)c4ccc5ccccc5c4)[C@@H](O)[C@H]3O)ccc12`, the CC50 (A549 [1]) is reported as over 100 µM, the t1/2 at 24 h, 1 µM [3] is reported as over 24 h and the ΔTm [4] is reported as over 8 °C. The t1/2 [5] was 14 h, the t1/2 [6] was 0.482 h and the t1/2 at 24 h, 1 µM [7] was over 24 h. It also gave a t1/2 [8] of over 0.75 h and a t1/2 [9] of over 0.75 h.
Compound `Nc1ncnc2c1ncn2[C@@H]1O[C@H](CNS(=O)(=O)c2ccc3ccccc3c2)[C@@H](O)[C@H]1O` has a t1/2 at 24 h, 1 µM [3] of over 24 h, a ΔTm [4] of over 8 °C and a t1/2 [5] of 11.2 h. For the same compound, the t1/2 [6] was 4.55 h, the t1/2 at 24 h, 1 µM [7] was over 24 h and the viability at 50 µM (A549 [2]) was over 95%. It also gave a t1/2 [8] of over 0.75 h and a t1/2 [9] of over 0.75 h.
`CC(C)C(=O)O[C@@H]1[C@H](OC(=O)C(C)C)[C@@H](CNS(=O)(=O)c2ccc3ccccc3c2)O[C@H]1n1cnc2c(N)ncnc21` showed a CC50 (A549 [1]) of over 100 µM.
With `CC(=O)Nc1ncnc2c1ncn2[C@@H]1O[C@H](CNS(=O)(=O)c2ccc3ccccc3c2)[C@@H](O)[C@H]1O` the CC50 (A549 [1]) was over 100 µM and the ΔTm [4] was over 8 °C.
`CC(=O)O[C@@H]1[C@H](OC(C)=O)[C@@H](CNS(=O)(=O)c2ccc3ccccc3c2)O[C@H]1c1ccc2c(N)ncnn12` gave a CC50 (A549 [1]) of 63 µM.
`CC(=O)O[C@@H]1[C@H](OC(C)=O)[C@@H](CNS(=O)(=O)c2ccc3ccccc3c2)O[C@H]1n1cnc2c(N)ncnc21` gave a CC50 (A549 [1]) of over 100 µM.
In the case of `O=c1ccc2ccc(O)cc2o1` [UMBELLIFERONE], the t1/2 [9] is reported as 0.013 h.
In the case of `Nc1ncnc2c1ncn2[C@@H]1O[C@H](CNCc2ccc3ccccc3c2)[C@@H](O)[C@H]1O`, the viability at 50 µM (A549 [2]) is reported as over 95%.
Compound `Nc1ncnc2c1ncn2[C@@H]1O[C@H](CNC(=O)c2ccc3ccccc3c2)[C@@H](O)[C@H]1O` has a viability at 50 µM (A549 [2]) of over 95%.
